According to ChEMBL document CHEMBL2146403, “Synthesis and Antitumor Activity of Ellagic Acid Peracetate” (ACS Med Chem Lett, 2012):
Active and inactive are the calls of the source. The calls are words filed in the database; no cut-off is given here.

How the values were obtained:
[1] = tested on: Mus musculus; assay: Immunoenhancing activity in C57BL/6 mouse assessed as increase in peripheral blood WBC level at 0.5 mg/kg, po administered for 1 week by trypan blue exclusion method relative to vehicle-treated control; format: functional
Procedure, shortened: (§1)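 Tumor-free normal mice were dosed for 1 week with test agent or vehicle. WBCs in peripheral blood and immune cells enriched from bone marrow and liver were counted by Trypan Blue exclusion and compared with the vehicle group. Columns are group means, bars SE, significance p ≤ 0.05.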

[2] = tested on: B16; assay: Induction of apoptosis in mouse B16 cells assessed as late apoptotic cells at 10 uM after 72 hrs by AnnexinV/PI staining-based flow cytometric analysis (reference value: 2.48%); format: functional
[3] = tested on: Mus musculus; assay: Toxicity in C57BL/6 mouse assessed as change in liver weight at 0.5 mg/kg, po administered for 3 weeks relative to vehicle-treated control; format: organism-based; design: dose 0.5 mg/kg, route oral; settings: in vivo, 504 h
Procedure, shortened: (§2)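 Oral acute toxicity in normal mice dosed daily with test agent or vehicle for 3 weeks. Body, spleen and liver were inspected and weighed. Values are group means with n ≥ 4 and SE bars.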

[4] = tested on: Mus musculus; assay: Immunoenhancing activity in C57BL/6 mouse assessed as increase in immune subset cells in bone marrow at 0.5 mg/kg, po administered for 1 week by flow cytometric analysis relative to vehicle-treated control; format: functional, organism-based; design: dose 0.5 mg/kg
[5] = tested on: Mus musculus; assay: Immunoenhancing activity in C57BL/6 mouse assessed as increase in total immune cells in liver at 0.5 mg/kg, po administered for 1 week by trypan blue exclusion method relative to vehicle-treated control; format: functional; procedure, shortened: as §1
[6] = tested on: Mus musculus; assay: Immunoenhancing activity in C57BL/6 mouse assessed as increase in total immune cells in bone marrow at 0.5 mg/kg, po administered for 1 week by trypan blue exclusion method relative to vehicle-treated control; format: functional; procedure, shortened: as §1
[7] = tested on: Mus musculus; assay: Toxicity in C57BL/6 mouse assessed as change in body weight at 0.5 mg/kg, po administered for 3 weeks relative to vehicle-treated control; format: organism-based; design: dose 0.5 mg/kg, route oral; settings: in vivo, 504 h; procedure, shortened: as §2
[8] = tested on: B16; assay: Growth inhibition of mouse B16 cells at 10 uM after 24 to 96 hrs by trypan blue exclusion assay; format: functional, cell-based
[9] = tested on: Mus musculus; assay: Toxicity in C57BL/6 mouse assessed as change in spleen weight at 0.5 mg/kg, po administered for 3 weeks relative to vehicle-treated control; format: organism-based; design: dose 0.5 mg/kg, route oral; settings: in vivo, 504 h; procedure, shortened: as §2
[10] = tested on: B16; assay: Induction of apoptosis in mouse B16 cells assessed as early apoptotic cells at 10 uM after 72 hrs by AnnexinV/PI staining-based flow cytometric analysis (reference value: 2.28%); format: functional
[11] = tested on: B16; assay: Induction of apoptosis in mouse B16 cells assessed as decrease in Bcl2 expression at 10 uM after 72 hrs by Western blot analysis; format: functional, cell-based
[12] = tested on: Mus musculus; assay: Immunomodulatory activity in C57BL/6 mouse NK cells expressing NK1.1 and CD3 assessed as cell surface CD107a expression level at 0.5 mg/kg, po administered for 1 week by YAC1 co culture-based immunostaining analysis (reference value: 41.5%); format: functional
[13] = tested on: Mus musculus; assay: Immunoenhancing activity in C57BL/6 mouse assessed as increase in immune subset cells in liver at 0.5 mg/kg, po administered for 1 week by flow cytometric analysis relative to vehicle-treated control; format: functional, organism-based; design: dose 0.5 mg/kg
[14] = tested on: B16; assay: Antitumor activity against mouse B16 cells xenografted in C57BL/6 mouse assessed as tumor growth inhibition at 0.5 mg/kg, po administered for 1 week prior to tumor injection followed by treatment for additional 2 weeks relative to vehicle-treated control; format: functional
Procedure, shortened: (§3)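 Subcutaneous B16 melanoma in C57BL/6 immunocompetent mice aged 8–12 weeks. Test agent or vehicle was given daily in drinking water at 0.5 mg/kg for one week. B16 cells were then inoculated and dosing continued for 2 more weeks. At sacrifice, tumors were excised and weighed against the vehicle group, and kidneys, livers and spleens were inspected.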

[15] = tested on: Mus musculus; assay: Toxicity in C57BL/6 mouse xenografted with B16 cells assessed as adverse effects at 0.5 mg/kg, po administered for 1 week prior to tumor injection followed by treatment for additional 2 weeks relative to vehicle-treated control; format: organism-based; design: dose 0.5 mg/kg, route oral; settings: in vivo; procedure, shortened: as §3
[16] = tested on: B16; assay: Induction of apoptosis in mouse B16 cells assessed as necrotic cells at 10 uM after 72 hrs by AnnexinV/PI staining-based flow cytometric analysis (reference value: 5.26%); format: functional
[17] = tested on: B16; assay: Induction of apoptosis in mouse B16 cells assessed as viable cells at 10 uM after 72 hrs by AnnexinV/PI staining-based flow cytometric analysis (reference value: 90%); format: functional; settings: B16, 72 h, read-out: Activity
[18] = tested on: Mus musculus; assay: Immunomodulatory activity in C57BL/6 mouse CD3-deficient NK cells expressing NK1.1 assessed as […]- and IL-18 induced IFNgamma level at 0.5 mg/kg, po administered for 1 week by flow cytometric analysis (reference value: 76.7%); format: functional

Row | Compound | Activity [1] [%] | Activity [2] [%] | Activity [3] | Activity [4] | Activity [5] | Activity [6] | Activity [7] | growth inhibition (GI) [8] | Activity [9] | Activity [10] [%] | Activity [11] | Activity [12] [%] | Activity [13] | inhibition in vivo at 0.5 mg/kg ([14]; read-out: GI) [%] | Activity [15] | Activity [16] [%] | viability at 10 µM [17] [%] | Activity [18] [%] | growth inhibition (GI) [14]
1 | CC(=O)Oc1cc2c(=O)oc3c(OC(C)=O)c(OC(C)=O)cc4c(=O)oc(c1OC(C)=O)c2c34 [ELLAGIC ACID TETRAACETATE] | 70 | 9.78 | Non-toxic | inactive | 200% | 50% | Non-toxic | Active | Non-toxic | 6.99 | Active | 40.4 | inactive | 70 | Non-toxic | 11.8 | 71.4 | 78.2 | 
2 | O=c1oc2c(O)c(O)cc3c(=O)oc4c(O)c(O)cc1c4c23 [ELLAGIC ACID] |  | 6.84 | Non-toxic | inactive | inactive | inactive | Non-toxic | Active | Non-toxic | 4.33 | Active | 37.2 | inactive |  | Non-toxic | 4.95 | 83.9 | 74.9 | inactive
